The values that follow come from ChEMBL document CHEMBL4814076, “Discovery of a Potent and Selective Covalent Inhibitor of Bruton's Tyrosine Kinase with Oral Anti-Inflammatory Activity” (ACS Med Chem Lett, 2021).

The nature of series [1]: Half life in Beagle dog at 0.5 mg/kg, iv measured upto 24 hrs by LC-MS/MS analysis. The conditions noted are these: in vivo. Type of series: ADME, organism-based, Canis lupus familiaris. The procedure, abridged: (§1)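 Rats (nonfasted; IV 1 mg/kg, PO 5 mg/kg) and dogs (fasted; IV 0.5 mg/kg, PO 2.5 mg/kg) dosed from 20% hydroxypropyl-β-cyclodextrin solution.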
Series [2] can be described thus: Clearance in Beagle dog at 2.5 mg/kg, po or 0.5 mg/kg, iv measured upto 24 hrs by LC-MS/MS analysis. To be noted: in vivo. In kind it is ADME, organism-based, Canis lupus familiaris. In outline: as §1
For series [3], the target named is Serine/threonine-protein kinase B-raf (Homo sapiens, UniProt P15056). The series can be described thus: Inhibition of recombinant human B-RAF (416 to end residues) using myelin basic protein as substrate incubated for 40 mins in presence of [gamma33P]ATP by scintillation counting method.
Chain of Serine/threonine-protein kinase B-raf (P15056 whole entry): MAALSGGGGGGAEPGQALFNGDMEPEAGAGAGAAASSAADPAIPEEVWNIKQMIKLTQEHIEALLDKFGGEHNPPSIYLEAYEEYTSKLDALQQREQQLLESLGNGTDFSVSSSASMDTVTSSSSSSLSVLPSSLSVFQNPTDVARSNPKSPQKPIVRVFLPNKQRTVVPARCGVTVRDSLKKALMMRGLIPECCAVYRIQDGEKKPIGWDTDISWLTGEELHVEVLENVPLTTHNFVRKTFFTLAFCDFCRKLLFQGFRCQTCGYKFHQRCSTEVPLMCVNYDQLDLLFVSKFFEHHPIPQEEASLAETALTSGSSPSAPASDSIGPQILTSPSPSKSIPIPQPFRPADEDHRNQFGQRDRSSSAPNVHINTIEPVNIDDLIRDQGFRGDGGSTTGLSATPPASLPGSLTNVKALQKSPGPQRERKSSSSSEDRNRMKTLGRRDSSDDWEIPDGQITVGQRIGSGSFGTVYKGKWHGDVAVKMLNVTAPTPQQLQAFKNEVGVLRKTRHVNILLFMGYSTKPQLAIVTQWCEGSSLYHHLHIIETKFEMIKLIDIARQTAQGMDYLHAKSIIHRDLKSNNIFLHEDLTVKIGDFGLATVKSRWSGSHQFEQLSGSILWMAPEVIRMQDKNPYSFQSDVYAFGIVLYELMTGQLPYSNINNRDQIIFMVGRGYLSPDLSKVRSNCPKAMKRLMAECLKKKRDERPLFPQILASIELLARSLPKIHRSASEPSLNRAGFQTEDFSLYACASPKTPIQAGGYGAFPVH
Series [4] can be described thus: Cmax in Beagle dog at 2.5 mg/kg, po measured upto 24 hrs by LC-MS/MS analysis. Type of series: ADME, organism-based, Canis lupus familiaris. Details: route oral, dose 2.5 mg/kg, time <=24. The conditions noted are these: in vivo. In outline:
as §1

Series [5] concerns the target Tyrosine-protein kinase Lck (Homo sapiens, UniProt P06239). Kind of series: Inhibition of recombinant human full length LCK using KVEKIGEGTYGVVYK as substrate incubated for 40 mins in presence of [gamma33P]ATP by scintillation counting method.
The target in series [6] is Tyrosine-protein kinase BTK (Homo sapiens, UniProt Q06187). Kind of series: Irreversible covalent inhibition of recombinant unphosphorylated human GST-tagged BTK kinase domain (389 to 659 residues) expressed in insect cells assessed as protein-compound adduct formation under denaturing conditions by HPLC analysis. The procedure, abridged: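 BTK protein incubated with compound. Adduct mass measured under denaturing and nondenaturing conditions.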
Chain of Tyrosine-protein kinase BTK (Q06187 whole entry, the tested form may be a part): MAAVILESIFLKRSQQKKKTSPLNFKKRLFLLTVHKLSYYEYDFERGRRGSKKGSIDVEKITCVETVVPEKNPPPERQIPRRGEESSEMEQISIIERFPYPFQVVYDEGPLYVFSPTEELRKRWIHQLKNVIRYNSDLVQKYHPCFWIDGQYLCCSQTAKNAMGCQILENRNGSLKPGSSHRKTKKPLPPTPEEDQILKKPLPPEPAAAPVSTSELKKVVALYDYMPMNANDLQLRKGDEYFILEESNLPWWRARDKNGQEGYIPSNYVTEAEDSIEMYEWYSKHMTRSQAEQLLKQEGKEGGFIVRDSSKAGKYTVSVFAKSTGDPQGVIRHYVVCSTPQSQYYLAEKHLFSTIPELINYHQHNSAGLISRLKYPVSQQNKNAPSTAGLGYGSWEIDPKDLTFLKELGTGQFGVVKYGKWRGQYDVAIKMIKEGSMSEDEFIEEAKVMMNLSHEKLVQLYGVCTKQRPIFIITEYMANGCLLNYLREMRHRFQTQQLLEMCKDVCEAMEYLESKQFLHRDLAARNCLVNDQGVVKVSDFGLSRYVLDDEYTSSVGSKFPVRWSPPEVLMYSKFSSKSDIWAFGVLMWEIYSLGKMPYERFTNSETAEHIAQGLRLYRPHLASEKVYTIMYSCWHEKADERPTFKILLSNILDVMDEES

Series [7] addresses T1, Tyrosine-protein kinase TXK (Homo sapiens, UniProt P42681).
T1 sequence (P42681 whole entry): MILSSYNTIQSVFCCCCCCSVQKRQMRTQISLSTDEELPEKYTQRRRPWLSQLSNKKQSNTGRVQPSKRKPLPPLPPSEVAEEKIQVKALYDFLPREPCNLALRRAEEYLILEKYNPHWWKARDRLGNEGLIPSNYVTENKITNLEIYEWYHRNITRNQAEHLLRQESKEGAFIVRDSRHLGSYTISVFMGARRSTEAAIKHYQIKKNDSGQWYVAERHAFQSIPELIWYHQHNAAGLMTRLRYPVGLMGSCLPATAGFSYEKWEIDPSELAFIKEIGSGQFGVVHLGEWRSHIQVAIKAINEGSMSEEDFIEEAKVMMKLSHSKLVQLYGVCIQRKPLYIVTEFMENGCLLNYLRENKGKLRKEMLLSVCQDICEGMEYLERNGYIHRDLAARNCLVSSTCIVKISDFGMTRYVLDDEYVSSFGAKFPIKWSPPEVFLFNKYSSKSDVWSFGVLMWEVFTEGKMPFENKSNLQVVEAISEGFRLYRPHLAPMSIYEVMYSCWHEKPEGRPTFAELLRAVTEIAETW
The series can be described thus: Inhibition of recombinant human TXK (256 to end residues) using GEEPLYWSFPAKKK as substrate incubated for 40 mins in presence of [gamma33P]ATP by scintillation counting method.

Series [8] can be described thus: In vivo protein occupancy at BTK in Wistar rat at 3 mg/kg, po measured after 24 hrs by ELISA relative to control. In kind it is functional. In outline:
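Single oral dose of 3 mg/kg in rats. BTK occupancy compared with plasma concentration over time out to 48 h.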
For orientation: An ELISA detects its analyte on a solid surface through an enzyme-linked reagent.

Series [9] in a line: Oral bioavailability in Beagle dog at 2.5 mg/kg measured upto 24 hrs by LC-MS/MS analysis. In kind it is ADME, organism-based, Canis lupus familiaris. To be noted: in vivo. The procedure, abridged: as §1
Series [10] can be described thus: Tmax in Sprague-Dawley rat at 5 mg/kg, po measured upto 24 hrs by LC-MS/MS analysis. To be noted: in vivo. In kind it is ADME, organism-based. In outline:
as §1

For series [11], the target named is T2, Cytoplasmic tyrosine-protein kinase BMX (Homo sapiens, UniProt P51813).
T2 sequence (P51813 whole entry): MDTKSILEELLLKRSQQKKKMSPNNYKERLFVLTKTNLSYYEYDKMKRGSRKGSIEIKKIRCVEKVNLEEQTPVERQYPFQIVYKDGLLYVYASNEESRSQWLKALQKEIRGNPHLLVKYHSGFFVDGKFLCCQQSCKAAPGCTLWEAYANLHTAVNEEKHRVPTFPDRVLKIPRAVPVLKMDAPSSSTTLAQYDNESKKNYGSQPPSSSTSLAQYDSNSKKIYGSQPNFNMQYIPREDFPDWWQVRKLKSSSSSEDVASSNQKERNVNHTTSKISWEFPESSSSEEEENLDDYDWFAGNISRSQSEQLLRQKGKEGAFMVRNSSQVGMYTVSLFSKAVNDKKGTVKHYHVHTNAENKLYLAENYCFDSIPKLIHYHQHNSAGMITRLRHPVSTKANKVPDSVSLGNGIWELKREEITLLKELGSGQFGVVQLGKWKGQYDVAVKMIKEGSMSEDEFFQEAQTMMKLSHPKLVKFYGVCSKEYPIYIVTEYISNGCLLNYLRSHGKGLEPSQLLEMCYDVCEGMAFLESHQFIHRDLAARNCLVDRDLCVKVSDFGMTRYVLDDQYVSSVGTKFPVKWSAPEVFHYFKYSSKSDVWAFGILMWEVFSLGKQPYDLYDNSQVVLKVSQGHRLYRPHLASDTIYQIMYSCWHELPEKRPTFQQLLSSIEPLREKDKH
Kind of series: Inhibition of recombinant human full length BMX using poly(Glu, Tyr) 4:1 as substrate incubated for 40 mins in presence of [gamma33P]ATP by scintillation counting method.

In series [12] the target is T3, Tyrosine-protein kinase Tec (Homo sapiens, UniProt P42680).
T3 sequence (P42680 whole entry): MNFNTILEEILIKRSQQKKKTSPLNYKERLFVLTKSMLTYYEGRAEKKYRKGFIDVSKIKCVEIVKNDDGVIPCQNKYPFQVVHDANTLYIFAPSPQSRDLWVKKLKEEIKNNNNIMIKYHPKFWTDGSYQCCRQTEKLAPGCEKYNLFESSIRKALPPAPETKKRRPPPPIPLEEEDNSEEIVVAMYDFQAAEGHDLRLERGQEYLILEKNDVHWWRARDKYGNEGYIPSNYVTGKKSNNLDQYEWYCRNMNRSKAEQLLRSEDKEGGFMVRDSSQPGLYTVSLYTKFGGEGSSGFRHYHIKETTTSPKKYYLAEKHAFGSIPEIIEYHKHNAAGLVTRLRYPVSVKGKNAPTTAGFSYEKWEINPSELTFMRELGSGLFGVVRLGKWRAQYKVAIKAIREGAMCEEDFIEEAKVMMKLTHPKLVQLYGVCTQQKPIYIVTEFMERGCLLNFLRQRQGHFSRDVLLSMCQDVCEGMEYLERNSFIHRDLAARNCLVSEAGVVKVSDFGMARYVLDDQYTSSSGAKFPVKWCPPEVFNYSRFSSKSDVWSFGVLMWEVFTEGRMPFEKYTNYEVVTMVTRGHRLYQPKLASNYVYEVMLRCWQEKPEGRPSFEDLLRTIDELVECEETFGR
The series can be described thus: Inhibition of recombinant human TEC (174 to end residues) using EFPIYDFLPAKKK as substrate incubated for 40 mins in presence of [gamma33P]ATP by scintillation counting method.

Series [13] has as its target Tyrosine-protein kinase HCK (Homo sapiens, UniProt P08631). Kind of series: Inhibition of recombinant human HCK (230 to 497 residues) using GGMEDIYFEFMGGKKK as substrate incubated for 40 mins in presence of [gamma33P]ATP by scintillation counting method.

Activity calls are given as the source filed them. Where only a bound is given, the exact number is not on record here.

Chain of Tyrosine-protein kinase HCK (P08631 whole entry, the tested form may be a part): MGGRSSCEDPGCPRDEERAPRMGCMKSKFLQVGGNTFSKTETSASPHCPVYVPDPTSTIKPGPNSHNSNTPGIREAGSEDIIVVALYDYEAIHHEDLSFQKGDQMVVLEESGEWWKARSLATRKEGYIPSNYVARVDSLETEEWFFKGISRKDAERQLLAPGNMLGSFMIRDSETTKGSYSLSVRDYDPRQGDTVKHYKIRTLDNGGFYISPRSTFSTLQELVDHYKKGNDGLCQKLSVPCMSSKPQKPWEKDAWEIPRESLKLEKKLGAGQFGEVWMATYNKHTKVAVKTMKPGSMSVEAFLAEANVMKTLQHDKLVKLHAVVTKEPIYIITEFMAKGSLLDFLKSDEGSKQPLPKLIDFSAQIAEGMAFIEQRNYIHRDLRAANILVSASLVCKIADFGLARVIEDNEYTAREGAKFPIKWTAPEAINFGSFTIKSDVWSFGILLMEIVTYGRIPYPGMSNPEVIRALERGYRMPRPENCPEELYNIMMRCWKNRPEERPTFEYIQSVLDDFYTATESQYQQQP
Chain of Tyrosine-protein kinase Lck (P06239 whole entry, the tested form may be a part): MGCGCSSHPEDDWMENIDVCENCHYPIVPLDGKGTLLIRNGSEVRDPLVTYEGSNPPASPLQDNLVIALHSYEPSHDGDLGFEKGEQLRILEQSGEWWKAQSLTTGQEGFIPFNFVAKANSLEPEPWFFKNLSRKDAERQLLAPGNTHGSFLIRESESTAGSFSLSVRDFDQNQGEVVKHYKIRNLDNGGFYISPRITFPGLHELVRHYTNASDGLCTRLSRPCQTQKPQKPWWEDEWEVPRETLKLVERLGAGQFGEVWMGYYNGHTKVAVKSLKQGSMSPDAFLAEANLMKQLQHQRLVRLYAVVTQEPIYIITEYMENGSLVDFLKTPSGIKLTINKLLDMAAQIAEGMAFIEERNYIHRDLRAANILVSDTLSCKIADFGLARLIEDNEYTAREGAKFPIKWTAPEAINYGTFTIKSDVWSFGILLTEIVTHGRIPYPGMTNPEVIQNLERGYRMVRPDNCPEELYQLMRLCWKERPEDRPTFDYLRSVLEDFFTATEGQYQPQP

A word on the half-life: it is the time needed for the level to fall by half in the phase considered. One may read the IC50 as the concentration at which inhibition is half-maximal. What is called Cmax is the peak of the concentration-time curve. By bioavailability is commonly meant the share of a dose that reaches the circulation, judged against a reference dose that is usually intravenous. A word on the Tmax: it is the time from dosing to the highest level. Regarding `C=CC(=O)N1CC[C@@H](NC(=O)c2sc3nccc4c3c2NC(=O)N4c2ccc(Oc3ccccc3)cc2C)C1`, the half-life in series [1] is 1.9 h. The same molecule had a clearance in [2] of 8 mL/min/kg. In addition, the IC50 was 7840 nM in [3]; 130 nM in [5]; 1770 nM in series [7]; 129 nM in series [11]; 409 nM in series [12]; above 30000 nM in series [13]. Also, in series [4], the peak level (Cmax) was 1500 nM. The inhibition entry in [6] is “Active”. In [8], this molecule yielded an Activity of 70%. The bioavailability in series [9] stood at 68%. Moreover, the Tmax in series [10] stood at 1 h.
